Source: ChEMBL document CHEMBL1671867, “Novel polymyxin derivatives carrying only three positive charges are effective antibacterial agents” (Antimicrob Agents Chemother, 2008)
Converted amounts (≈) assume the structure as drawn. Bridge positions count the residues as written; N and C are the ends. Square brackets hold non-standard residues; d marks the D form. Peptide text beside a SMILES is read from it. * marks the point of attachment. Decanoyl = CCCCCCCCCC(=O)*; Octanoyl = CCCCCCCC(=O)*; Dab = NCC[C@H](N)C(=O)O; Abu = CC[C@H](N)C(=O)O

Experiments:
Citrobacter freundii = experiment: Antibacterial activity against Citrobacter freundii ATCC 8090 by CLSI M7-A7 agar dilution method; type: functional
Klebsiella oxytoca [1] = experiment: Antibacterial activity against Klebsiella oxytoca CCUG51683 by CLSI M7-A7 agar dilution method; type: functional
Outline: (§1)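 Agar dilution on Mueller-Hinton agar with test substance at 0.25 to 32 μg/ml in twofold steps. Spots of about 10^4 CFU applied with a multipoint inoculator.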

Escherichia coli [2] = experiment: Antibacterial activity against Escherichia coli ATCC […] by CLSI M7-A7 agar dilution method; type: functional
Pseudomonas aeruginosa [3] = experiment: Antibacterial activity against Pseudomonas aeruginosa ATCC 27853 by CLSI M7-A7 agar dilution method; type: functional; outline: as §1
Klebsiella pneumoniae [4] = experiment: Antibacterial activity against Klebsiella pneumoniae CCUG45421 by CLSI M7-A7 agar dilution method; type: functional; outline: as §1
Escherichia coli [5] = experiment: Antibacterial activity against Escherichia coli SC 9253 by CLSI M7-A7 agar dilution method; type: functional; outline: as §1
Enterobacter cloacae [6] = experiment: Antibacterial activity against Enterobacter cloacae CCUG52947 by CLSI M7-A7 agar dilution method; type: functional
Escherichia coli [7] = experiment: Antibacterial activity against Escherichia coli SC 9252 by CLSI M7-A7 agar dilution method; type: functional
Enterobacter cloacae [8] = experiment: Antibacterial activity against Enterobacter cloacae ATCC 23355 by CLSI M7-A7 agar dilution method; type: functional
Acinetobacter baumannii [9] = experiment: Antibacterial activity against Acinetobacter baumannii ATCC 19606 by CLSI M7-A7 agar dilution method; type: functional
Staphylococcus aureus = experiment: Antibacterial activity against Staphylococcus aureus ATCC 25923 by CLSI M7-A7 agar dilution method; type: functional; outline: as §1
Escherichia coli [10] = experiment: Antibacterial activity against Escherichia coli IH3080 assessed as growth inhibition at 10 ug after 18 hrs by […]; type: functional
Escherichia coli [11] = experiment: Antibacterial activity against Escherichia coli IH3080 by CLSI M7-A7 agar dilution method; type: functional
Serratia marcescens = experiment: Antibacterial activity against Serratia marcescens ATCC 8100 by CLSI M7-A7 agar dilution method; type: functional; outline: as §1
Enterobacter cloacae [12] = experiment: Antibacterial activity against Enterobacter cloacae by CLSI M7-A7 agar dilution method; type: functional
Escherichia coli [13] = experiment: Antibacterial activity against Escherichia coli by CLSI M7-A7 agar dilution method; type: functional; outline: as §1
Acinetobacter baumannii [14] = experiment: Antibacterial activity against Acinetobacter baumannii by CLSI M7-A7 agar dilution method; type: functional
Klebsiella pneumoniae [15] = experiment: Antibacterial activity against Klebsiella pneumoniae by CLSI M7-A7 agar dilution method; type: functional; outline: as §1
Klebsiella oxytoca [16] = experiment: Antibacterial activity against Klebsiella oxytoca ATCC 13182 by CLSI M7-A7 agar dilution method; type: functional; outline: as §1
Candida albicans = experiment: Antibacterial activity against Candida albicans ATCC 28366 by CLSI M7-A7 agar dilution method; type: functional
Escherichia coli [17] = experiment: Antibacterial activity against Escherichia coli IH3080 assessed as growth inhibition at 10 ug after 18 hrs by […] in presence of 1 ug/ml rifampin; type: functional
Acinetobacter baumannii [18] = experiment: Antibacterial activity against Acinetobacter baumannii F264 by Etest method in presence of 0.5 ug/ml NAB739; type: functional
Pseudomonas aeruginosa [19] = experiment: Antibacterial activity against Pseudomonas aeruginosa ATCC 27853by Etest method in presence of 0.5 ug/ml NAB739; type: functional
Outline: (§2)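 MICs of the antibiotic taken from E-strips on Mueller-Hinton agar, run both with and without peptide. […] Inoculum was prepared per the strip manufacturer, matching CLSI M2-A9.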

Acinetobacter baumannii [20] = experiment: Antibacterial activity against Acinetobacter baumannii ATCC 19606 by Etest method; type: functional
Acinetobacter baumannii [21] = experiment: Antibacterial activity against Acinetobacter baumannii ATCC 19606 by Etest method in presence of NAB739; type: functional
Pseudomonas aeruginosa [22] = experiment: Antibacterial activity against Pseudomonas aeruginosa ATCC 27853by Etest method; type: functional; outline: as §2
Acinetobacter baumannii [23] = experiment: Antibacterial activity against Acinetobacter baumannii F264 by Etest method; type: functional
Outline: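 E-strip MIC on Mueller-Hinton agar without added peptide; inoculum per manufacturer, matching CLSI M2-A9.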

Pseudomonas aeruginosa [24] = experiment: Antibacterial activity against Pseudomonas aeruginosa ATCC 27853by Etest method in presence of 1 ug/ml NAB739; type: functional; outline: as §2
Acinetobacter baumannii [25] = experiment: Antibacterial activity against Acinetobacter baumannii ATCC 19606 by Etest method in presence of 1 ug/ml NAB739; type: functional
Pseudomonas aeruginosa [26] = experiment: (§3) Antibacterial activity against Pseudomonas aeruginosa ATCC 27853by Etest method in presence of […] NAB739; type: functional
Acinetobacter baumannii [27] = experiment: (§4) Antibacterial activity against Acinetobacter baumannii F264 by Etest method in presence of […] NAB739; type: functional
Acinetobacter baumannii [28] = experiment: Antibacterial activity against Acinetobacter baumannii F264 by Etest method in presence of NAB739; type: functional
Acinetobacter baumannii [29] = experiment: (§5) Antibacterial activity against Acinetobacter baumannii ATCC 19606 by Etest method in presence of […] NAB739; type: functional
Acinetobacter baumannii [30] = experiment: Antibacterial activity against Acinetobacter baumannii ATCC 19606 by Etest method in presence of 0.5 ug/ml NAB739; type: functional
Acinetobacter baumannii [31] = experiment: Antibacterial activity against Acinetobacter baumannii F264 by Etest method in presence of 1 ug/ml NAB739; type: functional
Acinetobacter baumannii [32] = experiment: as §5; type: functional; remark: listed apart in the source
Pseudomonas aeruginosa [33] = experiment: as §3; type: functional; remark: listed apart in the source
Pseudomonas aeruginosa [34] = experiment: Antibacterial activity against Pseudomonas aeruginosa ATCC 27853by Etest method in presence of 2 ug/ml NAB739; type: functional
Acinetobacter baumannii [35] = experiment: as §4; type: functional; remark: listed apart in the source
[36] = Inhibition of [3H]gentamicin binding to brush border membrane of renal cortex
Outline: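 Brush border membrane vesicles prepared from male albino rat renal cortex by Mg2+-EGTA precipitation. Incubated with 20 μM [3H]gentamicin in 10 mM HEPES pH 7.5 with 300 mM mannitol, with or without compound, 60 min at 4°C. Then filtered, washed, and bound radioactivity counted by scintillation. IC50 fitted with the Hill equation.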

Molecule	MIC (Citrobacter freundii) [µg/mL]	MIC (Klebsiella oxytoca [1]) [µg/mL]	MIC (Escherichia coli [2]) [µg/mL]	MIC (Pseudomonas aeruginosa [3]) [µg/mL]	MIC (Klebsiella pneumoniae [4]) [µg/mL]	MIC (Escherichia coli [5]) [µg/mL]	MIC (Enterobacter cloacae [6]) [µg/mL]	MIC (Escherichia coli [7]) [µg/mL]	MIC (Enterobacter cloacae [8]) [µg/mL]	MIC (Acinetobacter baumannii [9]) [µg/mL]	MIC (Staphylococcus aureus) [µg/mL]	inhibition zone (IZ) (Escherichia coli [10]) [mm2]	MIC (Escherichia coli [11]) [µg/mL]	MIC (Serratia marcescens) [µg/mL]	MIC (Enterobacter cloacae [12]) [µg/mL]	MIC (Escherichia coli [13]) [µg/mL]	MIC (Acinetobacter baumannii [14]) [µg/mL]	MIC (Klebsiella pneumoniae [15]) [µg/mL]	MIC (Klebsiella oxytoca [16]) [µg/mL]	inhibition zone (IZ) (Escherichia coli [17]) [mm2]	also measured
CCCCCCCC(=O)N[C@H](C(=O)N[C@@H](CC)C(=O)N[C@H]1CCNC(=O)[C@H]([C@@H](C)O)NC(=O)[C@H](CCN)NC(=O)[C@H](CCN)NC(=O)[C@H](CC(C)C)NC(=O)[C@@H](Cc2ccccc2)NC(=O)[C@H](CCN)NC1=O)[C@@H](C)O (Octanoyl-T[Abu][Dab][Dab][dF]L[Dab][Dab]T; lactam 3-C)	16 (≈ 14.9 µM)	32 (≈ 29.8 µM)	> 32	> 32	> 32	> 32	> 32	> 32	32 (≈ 29.8 µM)	> 32	> 32	32	> 32	> 32	> 32	> 16	> 32	> 32	32 (≈ 29.8 µM)	194	MIC (Candida albicans): > 32 µg/mL
C[C@@H](O)[C@H]1C(=O)N2C(C(=O)O)=C(S[C@@H]3CN[C@H](C(=O)N(C)C)C3)[C@H](C)[C@H]12 [MEROPENEM]	–	–	–	–	–	–	–	–	–	–	–	–	–	–	–	–	–	–	–	–	MIC (Acinetobacter baumannii [18]): 1 µg/mL; MIC (Pseudomonas aeruginosa [19]): 0.25 µg/mL; MIC (Acinetobacter baumannii [20]): 1 µg/mL (≈ 2.61 µM); fractional inhibitory concentration index (FICI) (Acinetobacter baumannii [21]): 0.5; MIC (Pseudomonas aeruginosa [22]): 0.25 µg/mL (≈ 0.652 µM); MIC (Acinetobacter baumannii [23]): > 32 µg/mL; MIC (Pseudomonas aeruginosa [24]): 0.25 µg/mL; MIC (Acinetobacter baumannii [25]): 0.125 µg/mL; MIC (Pseudomonas aeruginosa [26]): 0.25 µg/mL; MIC (Acinetobacter baumannii [27]): 6 µg/mL; fractional inhibitory concentration index (FICI) (Acinetobacter baumannii [28]): 0.281; MIC (Acinetobacter baumannii [29]): 0.5 µg/mL; MIC (Acinetobacter baumannii [30]): 0.25 µg/mL; MIC (Acinetobacter baumannii [31]): 0.38 µg/mL; MIC (Acinetobacter baumannii [32]): 1 µg/mL; MIC (Pseudomonas aeruginosa [33]): 0.25 µg/mL; MIC (Pseudomonas aeruginosa [34]): 0.25 µg/mL; MIC (Acinetobacter baumannii [35]): 32 µg/mL
POLYMYXIN B [listing 1 of 2 here]	1	0.5	1	1	1	> 32	1	> 32	0.5	1	> 32	120	0.5	> 32	0.5	0.25	0.5	0.5	0.5	125	MIC (Candida albicans): > 32 µg/mL
POLYMYXIN B [listing 2 of 2 here]	–	–	–	–	–	–	–	–	–	–	–	–	–	–	–	–	–	–	–	–	IC50 [36]: 39.3 µM
CCCCCCCCCC(=O)N[C@H](C(=O)N[C@H](CO)C(=O)N[C@H]1CCNC(=O)[C@H]([C@@H](C)O)NC(=O)[C@H](CCN)NC(=O)[C@H](CCN)NC(=O)[C@H](CC(C)C)NC(=O)[C@@H](Cc2ccccc2)NC(=O)[C@H](CCN)NC1=O)[C@@H](C)O (Decanoyl-T[dS][Dab][Dab][dF]L[Dab][Dab]T; lactam 3-C)	2 (≈ 1.81 µM)	2 (≈ 1.81 µM)	2 (≈ 1.81 µM)	4 (≈ 3.62 µM)	4 (≈ 3.62 µM)	16 (≈ 14.5 µM)	2 (≈ 1.81 µM)	8 (≈ 7.24 µM)	2 (≈ 1.81 µM)	4 (≈ 3.62 µM)	> 32	130	2 (≈ 1.81 µM)	> 32	2 (≈ 1.81 µM)	1 (≈ 0.906 µM)	2 (≈ 1.81 µM)	2 (≈ 1.81 µM)	2 (≈ 1.81 µM)	150	MIC (Candida albicans): > 32 µg/mL
CCCCCCCC(=O)N[C@@H](CCN)C(=O)N[C@H](C(=O)N[C@@H](CCN)C(=O)N[C@H]1CCNC(=O)[C@H]([C@@H](C)O)NC(=O)[C@H](CC)NC(=O)[C@H](CCN)NC(=O)[C@H](CC(C)C)NC(=O)[C@@H](Cc2ccccc2)NC(=O)[C@H](CC)NC1=O)[C@@H](C)O (Octanoyl-[Dab]T[Dab][Dab][Abu][dF]L[Dab][Abu]T; lactam 4-C)	–	–	–	–	–	–	–	–	–	–	–	0	–	–	–	–	–	–	–	10	–
